According to ChEMBL document CHEMBL4304789, “Design, Synthesis, and Biological Evaluation of 2,4-Imidazolinedione Derivatives as HDAC6 Isoform-Selective Inhibitors” (ACS Med Chem Lett, 2019):

Organism: Homo sapiens
Test: Selectivity ratio of IC50 for HDAC7 (unknown origin) to IC50 for HDAC6 (unknown origin)
Summary of the method: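 Each isoform's IC50 comes from a dose–effect curve in an HDAC isoform inhibition panel, with replicates n ≥ 2. The ratio is that isoform's IC50 divided by the HDAC6 IC50.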

Ratio IC50: > 20000
SMILES: Cc1ccc(CN2C(=O)N(c3ccc(Cl)cc3)C(=O)C2CCC(=O)Nc2ccc(C(=O)NO)cc2)cc1 (stereo unspecified)
